# Assay results reported in paper PMC3127012 (European Journal of Nuclear Medicine and Molecular Imaging, 2011).
# Test: Biodistribution: uptake of 111In-labelled peptides in normal tissues
# Format: in vivo, mice
# Summary of the method: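 Female athymic BALB/c mice with s.c. A431-CCK2R (2 × 10^6 cells, left flank) and mock-transfected A431 (right flank) tumours, ~0.1–0.2 g after ~10 days; n = 5/group. 111In-DOTA-peptide (11 GBq/μmol, >95% radiochemical purity) injected into the tail vein. Blood and organs were dissected at 1 and 4 h p.i., weighed, and gamma-counted; %ID/g, mean ± SD. Blocking group: 1,000-fold molar excess of unlabelled peptide, dissected at 4 h.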
"tissue uptake (mouse, in vivo, iv, 370 kBq (0.03 nmol)) [%ID/g]","blood levels relative to the other peptides investigated (BALB/c nude mice, 111In-labelled peptide, 1 h p.i.)",Compound
> 48,,CSCC[C@H](NC(=O)[C@H](Cc1c[nH]c2ccccc12)NC(=O)CNC(=O)[C@H](Cc1ccc(O)cc1)NC(=O)[C@H](C)NC(=O)[C@H](CCC(=O)O)NC(=O)[C@H](CCC(=O)O)NC(=O)[C@H](CCC(=O)O)NC(=O)[C@H](CCC(=O)O)NC(=O)[C@H](CCC(=O)O)NC(=O)[C@@H](CCC(=O)O)NC(=O)CN1CCN(CC(=O)O)CCN(CC(=O)O)CCN(CC(=O)O)CC1)C(=O)N[C@@H](CC(=O)O)C(=O)N[C@@H](Cc1ccccc1)C(N)=O [MG0]
,tenfold higher,DOTA-Gly-Ser-Cys-(Glu-Ala-Tyr-Gly-Trp-Nle-Asp-Phe-NH2)2 [MGD5]
